Results as given in ChEMBL document CHEMBL4257493, “Discovery of 7-hydroxyaporphines as conformationally restricted ligands for beta-1 and beta-2 adrenergic receptors” (Medchemcomm, 2018).
Active and inactive are the calls of the source. No cut-off for these calls is given here.

Legend:
[1] = molecular target: Alpha-2B adrenergic receptor (Homo sapiens) (UniProt P18089); experiment: Binding affinity to andrenergic alpha2B receptor (unknown origin) assessed as inhibition of radioligand binding at 10 uM by radioligand competition binding assay
[2] = molecular target: T1, Beta-1 adrenergic receptor (Homo sapiens, UniProt P08588); experiment: Agonist activity at human beta1-adrenergic receptor expressed in CHO-K1 cells assessed as induction of cAMP accumulation after 15 mins by HTRF assay; type: functional, cell-based
Method in brief: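 cAMP accumulation in human β1-expressing CHO-K1 cells, quantified by HTRF. Vehicle 0.40% DMSO. Incubation 15 minutes at 37°C in HBSS with 5 mM HEPES, 0.1% BSA and 100 μM IBMX, pH 7.4. Run by a contract screening service.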

[3] = molecular target: Sodium-dependent serotonin transporter (Homo sapiens) (UniProt P31645); experiment: Binding affinity to SERT (unknown origin) assessed as inhibition of radioligand binding by radioligand competition binding assay; conditions: concentration not given here
[4] = organism: Homo sapiens; experiment: Ratio of IC50 for human beta3-adrenergic receptor to IC50 for human beta1-adrenergic receptor
[5] = molecular target: T2, 5-hydroxytryptamine receptor 1B (Homo sapiens, UniProt P28222); experiment: Binding affinity to 5-HT1B receptor (unknown origin) assessed as inhibition of radioligand binding by radioligand competition binding assay
[6] = molecular target: Alpha-2A adrenergic receptor (Homo sapiens, UniProt P08913); experiment: Binding affinity to andrenergic alpha2A receptor (unknown origin) assessed as inhibition of radioligand binding by radioligand competition binding assay
[7] = molecular target: 5-hydroxytryptamine receptor 1A (Homo sapiens) (UniProt P08908); experiment: Binding affinity to 5-HT1A receptor (unknown origin) assessed as inhibition of radioligand binding at 10 uM by radioligand competition binding assay
[8] = molecular target: Delta-type opioid receptor (Homo sapiens) (UniProt P41143); experiment: Binding affinity to DOR (unknown origin) assessed as inhibition of radioligand binding by radioligand competition binding assay; conditions: concentration not given here
[9] = molecular target: Alpha-2A adrenergic receptor (Homo sapiens) (UniProt P08913); experiment: Binding affinity to andrenergic alpha2A receptor (unknown origin) assessed as inhibition of radioligand binding at 10 uM by radioligand competition binding assay
[10] = molecular target: T3, Beta-2 adrenergic receptor (Homo sapiens, UniProt P07550); experiment: Displacement of [3H]-CGP-12177 from human beta2-adrenergic receptor
[11] = molecular target: Histamine H1 receptor (Homo sapiens) (UniProt P35367); experiment: Binding affinity to histamine H1 receptor (unknown origin) assessed as inhibition of radioligand binding by radioligand competition binding assay; conditions: concentration not given here
[12] = molecular target: D(2) dopamine receptor (Homo sapiens) (UniProt P14416); experiment: Binding affinity to dopamine D2 receptor (unknown origin) assessed as inhibition of radioligand binding by radioligand competition binding assay; conditions: concentration not given here
[13] = molecular target: D(1B) dopamine receptor (Homo sapiens) (UniProt P21918); experiment: Binding affinity to dopamine D5 receptor (unknown origin) assessed as inhibition of radioligand binding by radioligand competition binding assay; conditions: concentration not given here
[14] = molecular target: T4, Beta-3 adrenergic receptor (Homo sapiens, UniProt P13945); experiment: Binding affinity to andrenergic beta3 receptor (unknown origin) assessed as inhibition of radioligand binding at 10 uM by radioligand competition binding assay
[15] = molecular target: Muscarinic acetylcholine receptor M3 (Homo sapiens) (UniProt P20309); experiment: Binding affinity to muscarinic M3 receptor (unknown origin) assessed as inhibition of radioligand binding by radioligand competition binding assay; conditions: concentration not given here
[16] = molecular target: T2, 5-hydroxytryptamine receptor 1B; experiment: Binding affinity to 5-HT1B receptor (unknown origin) assessed as inhibition of radioligand binding at 10 uM by radioligand competition binding assay
[17] = molecular target: Alpha-1A adrenergic receptor (Homo sapiens) (UniProt P35348); experiment: Binding affinity to andrenergic alpha1A receptor (unknown origin) assessed as inhibition of radioligand binding by radioligand competition binding assay; conditions: concentration not given here
[18] = molecular target: 5-hydroxytryptamine receptor 7 (Homo sapiens, UniProt P34969); experiment: Binding affinity to 5-HT7 receptor (unknown origin) assessed as inhibition of radioligand binding at 10 uM by radioligand competition binding assay
[19] = organism: Homo sapiens; experiment: Binding affinity to sigma2 receptor (unknown origin) assessed as inhibition of radioligand binding by radioligand competition binding assay; conditions: concentration not given here
[20] = molecular target: T4, Beta-3 adrenergic receptor; experiment: Displacement of [3H]-CGP-12177 from human beta3-adrenergic receptor
[21] = molecular target: Alpha-2B adrenergic receptor (Homo sapiens, UniProt P18089); experiment: Binding affinity to andrenergic alpha2B receptor (unknown origin) assessed as inhibition of radioligand binding by radioligand competition binding assay
[22] = molecular target: 5-hydroxytryptamine receptor 2B (Homo sapiens, UniProt P41595); experiment: Binding affinity to 5-HT2B receptor (unknown origin) assessed as inhibition of radioligand binding at 10 uM by radioligand competition binding assay
[23] = molecular target: T5, 5-hydroxytryptamine receptor 6 (Homo sapiens, UniProt P50406); experiment: Binding affinity to 5-HT6 receptor (unknown origin) assessed as inhibition of radioligand binding at 10 uM by radioligand competition binding assay
[24] = organism: Rattus norvegicus; experiment: Binding affinity to rat GABAA BZP receptor assessed as inhibition of radioligand binding by radioligand competition binding assay; conditions: concentration not given here
[25] = molecular target: 5-hydroxytryptamine receptor 1A (Homo sapiens, UniProt P08908); experiment: Binding affinity to 5-HT1A receptor (unknown origin) assessed as inhibition of radioligand binding by radioligand competition binding assay
[26] = molecular target: T1, Beta-1 adrenergic receptor; experiment: Binding affinity to andrenergic beta1 receptor (unknown origin) assessed as inhibition of radioligand binding by radioligand competition binding assay
[27] = molecular target: 5-hydroxytryptamine receptor 2A (Homo sapiens) (UniProt P28223); experiment: Binding affinity to 5-HT2A receptor (unknown origin) assessed as inhibition of radioligand binding by radioligand competition binding assay; conditions: concentration not given here
[28] = molecular target: D(1A) dopamine receptor (Homo sapiens) (UniProt P21728); experiment: Binding affinity to dopamine D1 receptor (unknown origin) assessed as inhibition of radioligand binding by radioligand competition binding assay; conditions: concentration not given here
[29] = molecular target: T5, 5-hydroxytryptamine receptor 6; experiment: Binding affinity to 5-HT6 receptor (unknown origin) assessed as inhibition of radioligand binding by radioligand competition binding assay
[30] = molecular target: T1, Beta-1 adrenergic receptor; experiment: Antagonist activity at human beta1-adrenergic receptor expressed in CHO-K1 cells assessed as decrease in isoproterenol-induced cAMP accumulation after 15 mins by HTRF assay; type: functional, cell-based
Method in brief: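 Run as a contract service: human beta1 receptor in CHO-K1 cells, with antagonist mode against isoproterenol-stimulated cAMP. Incubation 15 min at 37 °C in HBSS with 5 mM HEPES, 0.1% BSA and 100 µM IBMX, pH 7.4, in 0.40% DMSO vehicle. cAMP accumulation read by HTRF; dose-response curves.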

[31] = molecular target: T3, Beta-2 adrenergic receptor; experiment: Agonist activity at human beta2-adrenergic receptor expressed in CHO-K1 cells assessed as increase in cAMP accumulation after 20 mins by HTRF assay; type: functional, cell-based
Method in brief: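 Human β2 receptor expressed in CHO cells; cAMP accumulation read out by HTRF. Vehicle 0.40% DMSO. Incubated 20 minutes at 37°C in HBSS, 5 mM HEPES, 0.1% BSA, 100 μM IBMX, pH 7.4. Performed by a contract screening service.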

[32] = molecular target: Kappa-type opioid receptor (Homo sapiens) (UniProt P41145); experiment: Binding affinity to KOR (unknown origin) assessed as inhibition of radioligand binding by radioligand competition binding assay; conditions: concentration not given here

SMILES: COc1cc2c3c(c1OC)-c1ccccc1[C@@H](O)[C@@H]3NCC2
- inhibition [1]: > 50%
- Activity [2]: inactive
- inhibition [3]: < 50%
- Ratio IC50 [4]: 150
- Ki [5]: 1210 nM
- Ki [6]: 1150 nM
- inhibition [7]: > 50%
- inhibition [8]: < 50%
- inhibition [9]: > 50%
- IC50 [10]: 1.4 nM
- inhibition [11]: < 50%
- inhibition [12]: < 50%
- inhibition [13]: < 50%
- inhibition [14]: > 50%
- inhibition [15]: < 50%
- inhibition [16]: > 50%
- inhibition [17]: < 50%
- inhibition [18]: > 50%
- inhibition [19]: < 50%
- IC50 [20]: 240 nM
- Ki [21]: 571 nM
- inhibition [22]: > 50%
- inhibition [23]: > 50%
- inhibition [24]: < 50%
- Ki [25]: 71 nM
- Ki [26]: 19 nM
- inhibition [27]: < 50%
- inhibition [28]: < 50%
- Ki [29]: 862 nM
- IC50 [30]: 17 nM
- Activity [31]: inactive
- inhibition [32]: < 50%
